Calls of active or inactive are those of the source. The rule behind the calls is not given here.
What was measured:
Neutrophil elastase [1] = target: T1, Neutrophil elastase (Homo sapiens, UniProt P08246); assay: In vitro inhibition of human leukocyte elastase.
T1 sequence (P08246 whole entry): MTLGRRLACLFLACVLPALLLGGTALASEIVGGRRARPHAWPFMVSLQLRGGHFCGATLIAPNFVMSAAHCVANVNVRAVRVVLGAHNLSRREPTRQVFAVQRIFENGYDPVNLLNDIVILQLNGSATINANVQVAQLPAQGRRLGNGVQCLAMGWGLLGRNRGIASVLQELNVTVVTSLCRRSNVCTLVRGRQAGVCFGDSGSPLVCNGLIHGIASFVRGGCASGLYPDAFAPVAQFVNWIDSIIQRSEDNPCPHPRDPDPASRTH

Neutrophil elastase [2] = target: T1, Neutrophil elastase; assay: HLE-inhibitor (Human Leukocyte Elastase) dissociation constant determined by using Dixon Plot
Neutrophil elastase [3] = target: T1, Neutrophil elastase; assay: Compound was tested for the enzyme inhibitory activity against Human Leukocyte Elastase (HLE); NI = no inhibition
Cathepsin G [4] = target: T2, Cathepsin G (Homo sapiens, UniProt P08311); assay: Compound was tested for the enzyme inhibitory activity against Cathepsin G (CatG); NI = no inhibition
T2 sequence (P08311 whole entry): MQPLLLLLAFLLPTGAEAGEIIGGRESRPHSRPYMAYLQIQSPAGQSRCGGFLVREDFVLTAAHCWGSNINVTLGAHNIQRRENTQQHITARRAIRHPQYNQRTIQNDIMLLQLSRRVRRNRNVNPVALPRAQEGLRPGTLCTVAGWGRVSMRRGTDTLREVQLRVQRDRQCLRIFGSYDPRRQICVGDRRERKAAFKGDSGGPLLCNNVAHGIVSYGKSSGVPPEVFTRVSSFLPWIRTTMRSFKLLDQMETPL

Neutrophil elastase [5] = target: T1, Neutrophil elastase; assay: Compound was tested for the enzyme inhibitory activity against Human Leukocyte elastase
Cathepsin G [6] = target: T2, Cathepsin G; assay: Compound was tested for the enzyme inhibitory activity against Cathepsin G
[7] = target: Chymotrypsinogen A (Bos taurus) (UniProt P00766); assay: Inhibitory activity against Chymotrypsinogen at 61 uM concentration
[8] = target: T3, Cathepsin G (Homo sapiens) (UniProt P08311); assay: Inhibitory activity against Cathepsin G (CatG) at 61 uM concentration; NI = no inhibition
T3 sequence (whole entry): T2 sequence (P08311 whole entry)

[9] = target: T4, Neutrophil elastase (Homo sapiens) (UniProt P08246); assay: Inhibitory activity against Human Leukocyte Elastase (HLE) at 61 uM concentration
T4 sequence (whole entry): T1 sequence (P08246 whole entry)

[10] = target: T5, Chymotrypsin-like elastase family member 2A (Sus scrofa) (UniProt P08419); assay: Inhibitory activity against Porcine Pancreatic Elastase (PPE) at 61 uM concentration; NI = no inhibition
T5 sequence (whole entry): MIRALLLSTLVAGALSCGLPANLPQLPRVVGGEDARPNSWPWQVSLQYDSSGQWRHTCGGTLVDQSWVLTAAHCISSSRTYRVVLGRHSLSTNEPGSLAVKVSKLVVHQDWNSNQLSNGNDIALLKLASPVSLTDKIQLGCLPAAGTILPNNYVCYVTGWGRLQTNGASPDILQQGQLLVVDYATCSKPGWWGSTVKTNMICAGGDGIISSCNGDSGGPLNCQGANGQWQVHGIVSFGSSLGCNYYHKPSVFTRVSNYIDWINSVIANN

Cathepsin G [11] = target: T2, Cathepsin G; assay: Inhibition of Cathepsin G (CatG)
[12] = target: Chymotrypsinogen A (Bos taurus) (UniProt P00766); assay: Inhibitory activity against Chymotrypsinogen at 58 uM concentration
[13] = target: T3, Cathepsin G (Homo sapiens); assay: Inhibitory activity against Cathepsin G (CatG) at 58 uM concentration
[14] = target: T5, Chymotrypsin-like elastase family member 2A (Sus scrofa); assay: Inhibitory activity against Porcine Pancreatic Elastase (PPE) at 58 uM concentration
[15] = target: T4, Neutrophil elastase (Homo sapiens); assay: Inhibitory activity against Human Leukocyte Elastase (HLE) at 58 uM concentration
[16] = target: T4, Neutrophil elastase (Homo sapiens); assay: Inhibitory activity against Human Leukocyte Elastase (HLE) at 56 uM concentration; NI = no inhibition
[17] = target: Chymotrypsinogen A (Bos taurus) (UniProt P00766); assay: Inhibitory activity against Chymotrypsinogen at 56 uM concentration; NI = no inhibition
[18] = target: T5, Chymotrypsin-like elastase family member 2A (Sus scrofa); assay: Inhibitory activity against Porcine Pancreatic Elastase (PPE) at 56 uM concentration; NI = no inhibition
[19] = target: T3, Cathepsin G (Homo sapiens); assay: Inhibitory activity against Cathepsin G (CatG) at 56 uM concentration; NI = no inhibition
[20] = target: Chymotrypsinogen A (Bos taurus) (UniProt P00766); assay: Inhibitory activity against Chymotrypsinogen at 29 uM concentration; NI = no inhibition
[21] = target: T4, Neutrophil elastase (Homo sapiens); assay: Inhibitory activity against Human Leukocyte Elastase (HLE) at 29 uM concentration; NI = no inhibition
[22] = target: T3, Cathepsin G (Homo sapiens); assay: Inhibitory activity against Cathepsin G (CatG) at 29 uM concentration
[23] = target: T5, Chymotrypsin-like elastase family member 2A (Sus scrofa); assay: Inhibitory activity against Porcine Pancreatic Elastase (PPE) at 29 uM concentration; NI = no inhibition
[24] = target: T5, Chymotrypsin-like elastase family member 2A (Sus scrofa); assay: Inhibitory activity against Porcine Pancreatic Elastase (PPE) at 63 uM concentration
In short: (§1)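 Percent inhibition of enzyme activity at a single inhibitor concentration. Assays run at 25 °C in 0.1 M HEPES, 0.5 M NaCl, pH 7.5, with 9-11% DMSO. The method otherwise follows an earlier report.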

[25] = target: T4, Neutrophil elastase (Homo sapiens); assay: Inhibitory activity against Human Leukocyte Elastase (HLE) at 63 uM concentration; in short: as §1
[26] = target: T3, Cathepsin G (Homo sapiens); assay: Inhibitory activity against Cathepsin G (CatG) at 63 uM concentration; in short: as §1
[27] = target: Chymotrypsinogen A (Bos taurus) (UniProt P00766); assay: Inhibitory activity against Chymotrypsinogen at 63 uM concentration; in short: as §1
[28] = target: Chymotrypsinogen A (Bos taurus) (UniProt P00766); assay: Inhibitory activity against Chymotrypsinogen at 62 uM concentration; settings: Sus scrofa
[29] = target: T3, Cathepsin G (Homo sapiens); assay: Inhibitory activity against Cathepsin G (CatG) at 62 uM concentration; NI = no inhibition
[30] = target: T4, Neutrophil elastase (Homo sapiens); assay: Inhibitory activity against Human Leukocyte Elastase (HLE) at 62 uM concentration
Neutrophil elastase [31] = target: T1, Neutrophil elastase; assay: Compound was tested for the enzyme inhibitory activity against Human Leukocyte Elastase (HLE) at 62 uM concentration
[32] = target: T5, Chymotrypsin-like elastase family member 2A (Sus scrofa); assay: Inhibitory activity against Porcine Pancreatic Elastase (PPE) at 62 uM concentration
Neutrophil elastase [33] = target: T1, Neutrophil elastase; assay: Compound was tested for the enzyme inhibitory activity against Human Leukocyte Elastase (HLE)
[34] = target: T4, Neutrophil elastase (Homo sapiens); assay: Inhibitory activity against Human Leukocyte Elastase (HLE) at 28 uM concentration
[35] = target: T5, Chymotrypsin-like elastase family member 2A (Sus scrofa); assay: Inhibitory activity against Porcine Pancreatic Elastase (PPE) at 28 uM concentration; NI = no inhibition
[36] = target: Chymotrypsinogen A (Bos taurus) (UniProt P00766); assay: Inhibitory activity against Chymotrypsinogen at 28 uM concentration
[37] = target: T3, Cathepsin G (Homo sapiens); assay: Inhibitory activity against Cathepsin G (CatG) at 28 uM concentration

Question: With CCCCOC(=O)Oc1cccc2c1C(=O)c1c(OC(=O)OCCCC)cc(C)cc1C2=O as the compound, how does the IC50 (Neutrophil elastase [1]) read?
Answer: 5.1 µM

Question: And the Ki (Neutrophil elastase [2])?
Answer: 1.9 µM

Question: COc1cccc2c1C(=O)c1c(ccc(Cc3ccccc3)c1OC(C)=O)C2=O was tested. Which IC50 (Neutrophil elastase [3]) did it give?
Answer: Not Active

Question: And the IC50 (Cathepsin G [4])?
Answer: Not Active

Question: CCCCCCc1ccc2c(c1O)C(=O)c1c(OC)cccc1C2=O was tested. Which IC50 (Neutrophil elastase [5]) did it give?
Answer: 6 µM

Question: What about the IC50 (Cathepsin G [6]) of the same compound?
Answer: > 60 µM

Question: For O=C1c2cccc(O)c2C(=O)c2c1ccc(Cc1ccccc1)c2O, which IC50 (Neutrophil elastase [1]) is on record?
Answer: 13 µM

Question: Which results are given for CC(=O)OCc1cc(OC(C)=O)c2c(c1)C(=O)c1cccc(OC(C)=O)c1C2=O?
Answer: inhibition [7]: 3%; inhibition [8]: inactive; inhibition [9]: 30%; inhibition [10]: inactive

Question: How did the IC50 (Neutrophil elastase [5]) turn out when Cc1ccc2c(c1O)C(=O)c1ccccc1C2=O was run?
Answer: 11 µM

Question: And the IC50 (Cathepsin G [6])?
Answer: > 60 µM

Question: CCCCCCc1ccc2c(c1O)C(=O)c1c(O)cccc1C2=O was tested. Which IC50 (Neutrophil elastase [1]) did it give?
Answer: 4.2 µM

Question: And the IC50 (Cathepsin G [11])?
Answer: 28 µM

Question: For CCCCCc1ccc2c(c1O)C(=O)c1c(OC)cccc1C2=O, which IC50 (Neutrophil elastase [1]) is on record?
Answer: 6.1 µM

Question: And the IC50 (Cathepsin G [11])?
Answer: > 60 µM

Question: Which inhibition [12] does the source give for O=C(O)c1cc(O)c2c(c1)C(=O)c1cc(O)cc(O)c1C2=O here?
Answer: 3%

Question: What about the inhibition [13] of the same compound?
Answer: 14%

Question: And the inhibition [14]?
Answer: 9%

Question: And the inhibition [15]?
Answer: 21%

Question: What does the source list for CC(=O)Oc1cccc2c1C(=O)c1c(OC(C)=O)cc(C)cc1C2=O?
Answer: inhibition [16]: inactive; inhibition [17]: inactive; inhibition [18]: inactive; inhibition [19]: inactive

Question: For COc1cc(OC)c2c(c1)C(=O)c1cc(CBr)cc(OC)c1C2=O, which inhibition [20] is on record?
Answer: inactive

Question: What about the inhibition [21] of the same compound?
Answer: inactive

Question: And the inhibition [22]?
Answer: 14%

Question: And the inhibition [23]?
Answer: inactive

Question: For O=C1c2cccc(O)c2C(=O)c2c(O)cc(CO)cc21, which inhibition [24] is on record?
Answer: 18%

Question: What about the inhibition [25] of the same compound?
Answer: 21%

Question: And the inhibition [26]?
Answer: 3%

Question: What about the inhibition [27] of the same compound?
Answer: 13%

Question: C=CCc1ccc2c(c1OC)C(=O)c1c(OC)cccc1C2=O was tested. Which IC50 (Neutrophil elastase [3]) did it give?
Answer: Not Active

Question: What about the IC50 (Cathepsin G [11]) of the same compound?
Answer: > 60 µM

Question: CCCCOC(=O)Oc1cc(OC(=O)OCCCC)c2c(c1)C(=O)c1cc(C)cc(OC(=O)OCCCC)c1C2=O was tested. Which IC50 (Neutrophil elastase [1]) did it give?
Answer: 1.3 µM

Question: For CC(=O)Oc1cc(OC(C)=O)c2c(c1)C(=O)c1cc(C)cc(OC(C)=O)c1C2=O [EMODIN TRIACETATE], which inhibition [28] is on record?
Answer: 3%

Question: What about the inhibition [29] of the same compound?
Answer: inactive

Question: What about the inhibition [30] of the same compound?
Answer: 79%

Question: And the IC50 (Neutrophil elastase [31])?
Answer: 13 µM

Question: What about the inhibition [32] of the same compound?
Answer: 22%

Question: COc1cccc2c1C(=O)c1c(ccc(CC3CO3)c1O)C2=O (stereo unspecified) was tested. Which IC50 (Neutrophil elastase [3]) did it give?
Answer: Not Active

Question: What about the IC50 (Cathepsin G [4]) of the same compound?
Answer: Not Active

Question: Which IC50 (Cathepsin G [4]) does the source give for CCc1ccc2c(c1)C(=O)c1ccccc1C2=O here?
Answer: Not Active

Question: For CCCCOC(=O)Oc1cc(C)cc2c1C(=O)c1c(OC(=O)OCCCC)cc(OC)cc1C2=O, which Ki (Neutrophil elastase [2]) is on record?
Answer: 2.8 µM

Question: And the IC50 (Neutrophil elastase [33])?
Answer: 2.5 µM

Question: For C=CCc1ccc2c(c1O)C(=O)c1c(OC)cccc1C2=O, which IC50 (Neutrophil elastase [1]) is on record?
Answer: 11 µM

Question: What about the IC50 (Cathepsin G [11]) of the same compound?
Answer: > 60 µM

Question: For CCCCOC(=O)Oc1cc(C)cc2c1C(=O)c1c(OC(=O)OCCCC)cc(OCCC)cc1C2=O, which Ki (Neutrophil elastase [2]) is on record?
Answer: 0.15 µM

Question: What about the IC50 (Neutrophil elastase [33]) of the same compound?
Answer: 1.8 µM

Question: What does the source list for CC(=O)Oc1cc(OC(C)=O)c2c(c1)C(=O)c1cc(CBr)cc(OC(C)=O)c1C2=O?
Answer: inhibition [34]: 28%; inhibition [35]: inactive; inhibition [36]: 3%; inhibition [37]: 9%

Question: Which results are given for COc1cccc2c1C(=O)c1c(ccc(CC(C)C)c1O)C2=O?
Answer: IC50 (Neutrophil elastase [1]): 11 µM; IC50 (Cathepsin G [4]): No inhibition

Source: ChEMBL document CHEMBL1125455, “Novel anthraquinone inhibitors of human leukocyte elastase and cathepsin G” (J Med Chem, 1992)
